Results on 13 substances are retold here after PMC9200056 (Chemical Science, 2022).

Holding throughout (format): biochemical
In experiment [1] the target is T1, fXa (factor Xa) (Homo sapiens, UniProt P00742). Briefly: Initial substrate screening. Particulars: 1 μM substrate, relative to SMX15. The essentials: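 ACC fluorogenic substrates at 1 μM final, from 10 mM stocks diluted 100-fold in DMSO. fXa (7–100 nM, set per substrate for adequate signal) preincubated 15 min at 37 °C in 20 mM Tris, 150 mM NaCl, 5 mM CaCl2, pH 7.4. Hydrolysis read for 30 min at 37 °C (ex 355, em 460 nm). Linear-phase RFU s−1 normalised to equal enzyme activity, averaged over at least two repeats.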

Experiment [2] concerns the target APC (activated protein C) (Homo sapiens, UniProt P04070). Kind of experiment: Initial substrate screening. The settings on record: for increase in activity on exchanging L-Nle(O-Bzl) (SMA4) at P3: initial screening, 1 μM substrate, relative to SMA4. Summed up: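 Plasma-derived human APC (thrombin–thrombomodulin-activated) was preincubated 15 min at 37 °C in Tris/NaCl/CaCl2 buffer, pH 7.4, then added to ACC substrates at 1 μM final. Final APC was 50–90 nM, chosen per substrate set. ACC release was read at 355/460 nm for 30 min. Rates (RFU s−1) came from the linear portion and were adjusted to equal enzyme activity; at least 2 repeats were averaged.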

Experiment [3] has as its target T1, fXa (factor Xa). Briefly: Substrate kinetics. The essentials: (§1)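 Purified plasma-derived human enzymes were preincubated 15 min at 37 °C in Tris/NaCl/CaCl2 buffer, pH 7.4. They were added to eight serially diluted ACC substrate concentrations (4.68 nM–741 μM overall). ACC release was followed at 355/460 nm for 30 min at 37 °C to derive kcat, KM and kcat/KM; at least duplicate runs were averaged.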

Experiment [4] addresses T2, thrombin (Homo sapiens, UniProt P00734). Kind of experiment: Inhibition kinetics. The settings on record: ratio of kobs/I values.
Experiment [5] addresses T2, thrombin. Kind of experiment: Substrate kinetics. Particulars: ratio of kcat/KM values. Summed up:
as §1

For experiment [6], the target named is T1, fXa (factor Xa). Briefly: Inhibition kinetics. The settings on record: ratio of kobs/I values.
The test system of the next experiment is APC in human plasma. Briefly: APC labeling by fluorescent ABP in human plasma. The settings on record: EDTA plasma diluted 7.5 times, probe 20 μM, 60 min, 37 °C; SDS–PAGE. The essentials: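 Human plasma from EDTA-anticoagulated whole blood, diluted 7.5-fold in 20 mM Tris, 150 mM NaCl, 5 mM CaCl2, pH 7.4, mixed 1:1 with APC-directed Cy5 probe (1–20 μM), 60 min, 37 °C. SDS/DTT reduction at 95 °C for 5 min, then 12% SDS–PAGE and nitrocellulose blot. Chicken anti-protein C for 7 h, then Alexa 488 secondary. Cy5 imaged at 658 nm, antibody at 488 nm. At least 3 replicates.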

The test system of a further experiment is thrombin in human plasma. Briefly: Thrombin labeling by fluorescent ABP in human plasma. Particulars: EDTA plasma diluted 7.5 times, probe 20 μM, 60 min, 37 °C; SDS–PAGE. Summed up: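 Human plasma from EDTA-anticoagulated whole blood, diluted 7.5-fold in Tris/NaCl/5 mM CaCl2 buffer, pH 7.4, incubated 1:1 with thrombin-directed Cy7 probe (1–20 μM) for 60 min at 37 °C. Reduced in SDS/DTT at 95 °C, run on 12% SDS–PAGE and blotted. Sheep anti-fII for 7 h, then Alexa 680 secondary. Cy7 imaged at 784 nm, antibody at 658 nm. At least 3 replicates.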

Non-standard residues stand in square brackets, D forms with d. *: point of attachment. 1Nal = N[C@@H](Cc1cccc2ccccc12)C(=O)O; ACC = NC(=O)Cc1cc(=O)oc2cc(N*)ccc12; Igl = N[C@H](C(=O)O)C1Cc2ccccc2C1; hArg = N=C(N)NCCCC[C@H](N)C(=O)O; Dab = NCC[C@H](N)C(=O)O; Cbz = O=C(OCc1ccccc1)*

T1 sequence (P00742 235-488 limits assumed): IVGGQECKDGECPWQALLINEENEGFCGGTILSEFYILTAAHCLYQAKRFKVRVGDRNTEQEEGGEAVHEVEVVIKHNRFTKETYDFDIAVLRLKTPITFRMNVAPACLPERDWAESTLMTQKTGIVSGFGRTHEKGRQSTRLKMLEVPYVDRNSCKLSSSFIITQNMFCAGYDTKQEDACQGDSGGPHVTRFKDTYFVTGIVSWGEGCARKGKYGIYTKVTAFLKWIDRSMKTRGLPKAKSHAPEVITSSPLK
T1 sequence (P00742 41-179 partner limits assumed): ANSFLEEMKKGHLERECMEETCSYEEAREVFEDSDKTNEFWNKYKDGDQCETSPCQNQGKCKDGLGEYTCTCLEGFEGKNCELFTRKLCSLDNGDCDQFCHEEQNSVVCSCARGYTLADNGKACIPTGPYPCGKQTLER
APC (activated protein C), sequence (P04070 212-461 limits assumed): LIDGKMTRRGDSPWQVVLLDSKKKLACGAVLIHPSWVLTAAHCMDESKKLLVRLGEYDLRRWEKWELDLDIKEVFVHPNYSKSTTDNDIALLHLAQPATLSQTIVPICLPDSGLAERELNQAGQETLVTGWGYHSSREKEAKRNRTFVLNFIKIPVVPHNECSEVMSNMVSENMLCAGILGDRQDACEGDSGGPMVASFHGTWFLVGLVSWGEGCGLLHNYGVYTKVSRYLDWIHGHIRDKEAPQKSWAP
APC (activated protein C), sequence (P04070 43-197 partner limits assumed): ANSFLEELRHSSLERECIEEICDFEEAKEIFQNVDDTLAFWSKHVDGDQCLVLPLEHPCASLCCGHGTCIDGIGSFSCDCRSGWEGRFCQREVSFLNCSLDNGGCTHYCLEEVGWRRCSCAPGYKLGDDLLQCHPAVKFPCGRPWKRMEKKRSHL

For Ac-Arg(NO2)-hArg-1-Nal-Arg-AC C [SMX13], the “change of overall activity on replacing D-Pro (SMX15) at P4” value at fXa (factor Xa) [1] was “only a slight decrease in the overall activity”.

Turning to Ac-Gln-hArg-1-Nal-Arg-AC C [SMX14], on fXa (factor Xa) [1], the “change of overall activity on replacing D-Pro (SMX15) at P4” value was “only a slight decrease in the overall activity”.

Take “Ac-K[Dab](Cbz)[Igl]R-{ACC} (SMILES CC(=O)N[C@@H](CCCCN)C(=O)N[C@@H](CCNC(=O)OCc1ccccc1)C(=O)N[C@H](C(=O)N[C@@H](CCCNC(=N)N)C(=O)Nc1ccc2c(CC(N)=O)cc(=O)oc2c1)C1Cc2ccccc2C1) [SMA5]”: in experiment [2] (relative to SMA54), the “cleaved more efficiently than the best natural substrate (SMA54)” value was “approximately 50 fold”.

Turning to Ac-Lys-Agp-Lys(2-Cl-Z)-Arg-AC C [SMA2], the “increase in activity on exchanging L-Nle(O-Bzl) (SMA4) at P3” value (shortened to “increase in activity”) in experiment [2] was 22 fold.

In the case of “Ac-Lys-Dab(Z )-Lys(2-Cl-Z)-Arg-AC C [SMA1]”, in experiment [2], the “increase in activity” value was 13 fold.

Regarding “Ac-Lys-Glu(Bzl)-Lys(2-Cl-Z)-Arg-AC C [SMA3]”, the “increase in activity” value in experiment [2] stood at 5.5 fold.

Regarding “Ac-M[hArg][1Nal]R-{ACC} (SMILES CSCC[C@H](NC(C)=O)C(=O)N[C@@H](CCCCNC(=N)N)C(=O)N[C@@H](Cc1cccc2ccccc12)C(=O)N[C@@H](CCCNC(=N)N)C(=O)Nc1ccc2c(CC(N)=O)cc(=O)oc2c1) [SMX61]”, the “increase of the kcat/KM value on exchanging D-Pro at P4 (SMX15) for L-Met” value at fXa (factor Xa) [3] (fXa, relative to SMX15) was 55%.

As to “Ac-[dP][hArg][1Nal]R-{ACC} (SMILES CC(=O)N1CCC[C@@H]1C(=O)N[C@@H](CCCCNC(=N)N)C(=O)N[C@@H](Cc1cccc2ccccc12)C(=O)N[C@@H](CCCNC(=N)N)C(=O)Nc1ccc2c(CC(N)=O)cc(=O)oc2c1) [SMX15]”, at fXa (factor Xa) [3] (ratio of kcat/KM values), the “times more hydrolyzed by fXa than by thrombin” value worked out at 358 times.

“Ac–hCha–Cys(MeBzl)–Pip–Arg^P(OPh)2 [I-SMII22]”: on thrombin [4], the “kobs/I selectivity: thrombin inhibition more rapid than APC” value was found to be 348 fold and the “kobs/I selectivity: thrombin inhibition more rapid than fXa” value worked out at 2087 fold.

With Ac–hCha–Cys(MeBzl)–Pip–Arg–ACC [SMII22], at thrombin [5], the “kcat/KM selectivity for thrombin over APC” value was determined as 3383 fold and the “kcat/KM selectivity for thrombin over fXa” value was 162 fold.

Turning to “Cy3–6-Ahx–DPro–hArg–1-Nal–Arg^P(OPh)2 [P-SMX152]”, the “inhibition of APC less efficient than fXa” value on fXa (factor Xa) [6] came out at 75 fold.

With “Cy5–6-Ahx–Lys–Dab(Z)–Lys–Arg^P(OPh)2 [P-SMA172]”, in the experiment on APC in human plasma, the “off-target labeling in human plasma at 20 μM probe” value is “only minor additional labeling between 25 and 35 kDa”.

With “Cy7–6-Ahx–hCha–Cys(MeBzl)–Pip–Arg^P(OPh)2 [P-SMII222]”, in the experiment on thrombin in human plasma, the “selectivity of thrombin labeling in human plasma at 20 μM probe” value is given as “selectivity was maintained with thrombin labeling”.
